Assay outcomes as filed in PubChem.
eIF4E-4G inh: eIF4E/eIF4G interaction inhibition in translation initiation; P63073+Q04637; TR-FRET eIF4E-eIF4GI(517-606) binding, 2 h; inhibition, % at 21.7 µM; 220,000 compounds, 0.37% hits;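 also: 0% = full FRET control wells and 100% = background wells lacking eIF4GI fragment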
EBV gp42 inh: inhibitors of Epstein-Barr virus glycoprotein 42 | Q1HVG2 | Fluorescence polarization binding assay, mP read-out | inhibition, % (tested at 21.74 µM) | 220,000 compounds, 0.42% hits | AID 1085; in the data active = inhibition above about 50%
RBBP9 inhibitor: inhibitors of human serine hydrolase RBBP9; O75884; recombinant RBBP9, FP-Rh probe fluorescence polarization; inhibition, % at 7.94 µM; 220,000 compounds, 0.2% hits; AID 1515;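 active = inhibition above the campaign mean of all tested compounds plus 3 SD, cut at about 14% in these data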;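 also: plate controls were DMSO wells with RBBP9 for no effect and wells lacking RBBP9 protein for full effect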
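Assay system: recombinant human RBBP9; Reagent: Serine-hydrolase probe FP-Rh, 375 nM pre-mixing; Doses: 7.94 µM single dose, 0.794% DMSO; Incubation: 30 min then 45 min, 25 °C; Detection: fluorescence polarization (mP), excitation 525 nm, emission 598 nm; Evaluation: percent inhibition from mP, scaled between DMSO and no-protein wells.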
14-3-3 Bad PPI: disrupts binding of bovine 14-3-3 zeta to phospho-Bad peptide; P63103; TR-FRET 14-3-3zeta/Dy647-pBad peptide displacement, 1 h; inhibition, % at 21.7 µM; AID 781; 220,000 compounds, 0.71% hits;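 active = inhibition above about 70%, limit read from the data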;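 also: 0% = full 14-3-3 plus peptide FRET controls and 100% = background without 14-3-3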
Target sequence (P63103 whole entry, looked up): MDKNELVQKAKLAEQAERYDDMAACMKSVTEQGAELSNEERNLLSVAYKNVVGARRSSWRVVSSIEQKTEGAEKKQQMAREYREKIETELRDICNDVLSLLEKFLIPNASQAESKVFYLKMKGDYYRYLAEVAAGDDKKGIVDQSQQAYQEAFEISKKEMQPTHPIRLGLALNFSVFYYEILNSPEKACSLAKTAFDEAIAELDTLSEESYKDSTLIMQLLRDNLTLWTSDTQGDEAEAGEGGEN
p47phox inh: inhibitors of human p47phox binding. P14598. p47phox/p22phox peptide binding, fluorescence polarization, 2 h. inhibition, % at 24.7 µM. 220,000 compounds, 0.53% hits. AID 1274;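 also: 0% = p47phox with labelled peptide and 100% = labelled peptide alone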
WT yeast gro inh: growth inhibition of WT yeast, mitochondrial fusion screen; 190,000 compounds, 2.1% hits; mitochondrial fusion phenotypic screen, WT strain; inhibition, % at 10 µM; in the data active = inhibition above about 58%; tested in S. cerevisiae
* hit, by the source's call; x = no result shown; + = active, no number; ! = not active in a repeat; [ ] = remark or other dose. A selection: hits, their analogues and other compounds. The true share with any hit is near 3.7%.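 The calls were made as follows, unless noted: active = inhibition above about 30% (limit read from the data); inactive = the rest.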

SMILES	eIF4E-4G inh	EBV gp42 inh	RBBP9 inhibitor	14-3-3 Bad PPI	p47phox inh	WT yeast gro inh
CCOc1c(C)cc(-c2ncccc2O)cc1C	-2	-2	5	75*!	-5	2
CCN(CC)c1ccc(NC(=S)NCC2CCCO2)cc1 (stereo not drawn)	2	-13	9	-10	-8	15
CCSCc1nnc(SCC(=O)Nc2nc(C)cs2)n1C	-1	5	4	0	4	6
Cc1ccc(CSc2nnc(-c3ccccc3N)c(=O)[nH]2)cc1	1	-15	-3	9	-5	63*
O=C(O)c1ccc(OCCOc2ccccc2)cc1	-2	2	-7	-5	5	x
O=c1cc(-c2ccccc2)nc2c(-c3ccccc3)c(C(F)(F)F)[nH]n12	2	60*	-5	-2	-15	x
CC(C)(C)c1cccc(Oc2nn[nH]n2)c1	6	12	-8	79*	1	14
O=C(Nc1ccc(C2=NCCN2)cc1)c1ccc(C(=O)Nc2ccc(C3=NCCN3)cc2)c([N+](=O)[O-])c1	3	-25	4	79*	16	x
COc1ccc(C(=O)Oc2ccc(=O)n(-c3ccccc3)n2)cc1	6	-21	4	72*	-9	4
CC(NC(=O)COc1ccc(N(C)S(=O)(=O)c2ccccc2)cc1)c1ccccc1 (stereo not drawn)	4	4	-8	-6	-11	-9
Cc1nc2ccc(NC(=O)COc3ccccc3)cc2s1	-3	-21	-6	-10	-10	74*
COc1ccc2[nH]c(=O)c(CN(Cc3cccs3)C(=S)NCC3CCCO3)cc2c1 (stereo not drawn)	71*	-2	1	2	-10	x
CCOc1ccccc1NC(=O)COC(=O)c1cc[n+]([O-])cc1	-12	-14	5	5	5	x
O=C(CCn1cnc2ccccc2c1=O)Nc1nc(-c2ccc(Br)cc2)cs1	-5	-42	1	33	-1	4
NC(=O)COC(=O)c1ccc(Cl)c(S(=O)(=O)N(Cc2ccccc2)c2ccc(Cl)cc2)c1	3	2	-6	2	-2	77*
Fc1ccccc1COc1ccc(Br)cc1CNCc1ccncc1	2	-10	0	80*	-2	-17
CCOC(=O)CC1C(=O)NCCN1C(=O)Nc1ccc(Cl)cc1 (stereo not drawn)	3	-12	5	73*[fluorescence artefact?]	-7	-5
COc1cc2c(C(=O)NCc3ccc(C)o3)cn(CC(C)C)c(=O)c2cc1OC	-3	-9	-1	5	-4	74*
COc1cc(O)c(C(CCN2CCOCC2)c2cc(OC)c(OC)c(OC)c2)c(OC)c1 (stereo not drawn)	-2	-17	x	2	-1	x
O=C(O)CCC(=O)N1CCOc2ccc(Cl)cc21	1	-12	-5	-1	37*	0
O=C(C(c1ccccc1)c1ccccc1)N1CCN(Cc2ccncc2)CC1	-7	-8	1	75*	-7	15
N=c1n(CC(=O)c2cccs2)c2ccccc2n1Cc1ccccc1	3	-5	-4	-3	-26	x
O=C(NC1CCC(O)CC1)c1ccc(-c2ccc([N+](=O)[O-])cc2)o1 (stereo not drawn)	14	-2	4	20	-6	x
CC(C)c1c(Cl)c(O)c(-c2ccccc2)c(=O)n1-c1ccc(F)cc1	23	-12	0	88*	-6	-1
Cc1noc2ncnc(Oc3ccccc3Cl)c12	-6	4	-5	-1	2	-24
CCC1CC(C)(C(=O)Nc2ccc(S(N)(=O)=O)cc2)OC1=O (stereo not drawn)	2	-4	-8	14	+	-6
CC[n+]1c(C)cc2c(sc3ccccc32)c1C	26	-54	-1	24	33*	30
CCCSc1cc(N2CCCC2)nc(-c2ccccc2)n1	2	-20	-9	7	-2	-10
